Screening results: PubChem BioAssay, several laboratories
Tb hexokinase = Trypanosoma brucei hexokinase 1 inhibitors, primary screen, biochemical, G6PDH-coupled NADH absorbance, MLSCN library | inhibition, % at 10 µM | AID 1430, 2008 | recombinant TbHK1, G6PDH-coupled NADH A340 | actives 0.11% (n = 220,000) | hexokinase 1 [Trypanosoma brucei];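 active means inhibition of 50% or more in the single-dose primary screen; inactive means inhibition below 50%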
Rad51 HR inh = human RAD51 strand exchange inhibitors, primary screen, biochemical, fluorescence; hRad51 DNA strand exchange, fluorescence dequenching; inhibition, % at 10 µM; actives 0.085% (n = 200,000);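 active means inhibition above 40% at the single screening dose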;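 further: 0% = DMSO control wells and 100% = blanks with heterologous ssDNA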
Target sequence (Q06609 whole entry, looked up): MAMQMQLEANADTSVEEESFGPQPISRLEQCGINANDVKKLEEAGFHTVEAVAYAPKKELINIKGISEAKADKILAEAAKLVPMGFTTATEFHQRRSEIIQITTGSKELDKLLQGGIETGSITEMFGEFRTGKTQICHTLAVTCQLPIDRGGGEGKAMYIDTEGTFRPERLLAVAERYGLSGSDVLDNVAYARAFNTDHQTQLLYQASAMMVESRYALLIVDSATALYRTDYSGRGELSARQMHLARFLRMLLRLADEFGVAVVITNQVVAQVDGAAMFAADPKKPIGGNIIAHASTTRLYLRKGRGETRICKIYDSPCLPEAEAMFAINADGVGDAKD
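Material: hRad51 filaments on single-stranded DNA; Reagent: Donor/quencher-labelled 47-bp dsDNA substrate; Compound: 10 µM final, single point; Schedule: 37 °C 15-min filament assembly, 30-min compound preincubation, 15-min exchange; Technique: FRET fluorescence, excitation 485 nm, emission 520 nm; Benchmarks: control wells and blank wells on each plate.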
p47phox inh = p47phox/p22phox peptide binding inhibitors, primary screen, biochemical, uHTS, NADPH oxidase regulatory subunit. Neutrophil cytosol factor 1 (Homo sapiens), P14598. fluorescence polarization, 2 h. inhibition, % at 24.7 µM. actives 0.53% (n = 220,000). AID 1274, 2008;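 active means inhibition above about 30%, limit read from the data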;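 further: 0% = p47phox with labelled peptide and 100% = labelled peptide alone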
Mdm2 ligase inh = MDM2-luciferase reporter signal enhancers, primary screen, MDM2 E3 ligase inhibitor project, cell-based, luminescence, 1536-well; E3 ubiquitin-protein ligase Mdm2 (Homo sapiens), Q00987; cell-based MDM2 ubiquitination luciferase reporter, 2 h; 0 = plate control, 100 = twice control, blank-subtracted; signal enhancement, % at 5 µM; actives 0.11% (n = 210,000);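 active means signal enhancement of 30% or more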;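 further: luminescence tracks abundance of the self-degrading MDM2-luciferase fusion protein; higher signal means inhibition of MDM2 E3 ligase activity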
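Test system: mammalian cells stably expressing self-ubiquitinating, self-degrading MDM2 E3–luciferase fusion; Amount: 2000 cells in each well; Medium: DMEM; Schedule: 4 h settle plus 2 h compound, 37 °C; Technique: SteadyLite luciferase luminescence after 15 min room-temperature reagent incubation; Benchmarks: plate control and blank wells.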
Numbers without * were called inactive; · = no result given; + = active, no number. Sampled rows, rich in hits. Any-hit rate of the full collection: about 0.75%.

SMILES | Tb hexokinase | Rad51 HR inh | p47phox inh | Mdm2 ligase inh
COc1ccc(CNC(=O)C2CCCN(S(=O)(=O)c3cc(C)ccc3OC)C2)cc1 (stereo not drawn) | 2 | -2 | -5 | 5
O=C(CSCc1ccc(F)cc1)Nc1nc2c(s1)CCCC2 | 5 | 66* | -6 | -9
CC(C)c1ccc(/C=C2\CC/C(=C\C=N\N(C)C)C2=O)cc1 | -7 | · | 76* | 2
CCOc1ccc(CCNC(=O)c2cc3c(C)nccc3[nH]c2=O)cc1OCC | -10 | · | -3 | -16
CC(=O)c1ccc(OCC(O)Cn2nnc3ccccc32)cc1 (stereo not drawn) | -5 | 5 | -10 | 36*
C=CCn1c(SCN2C(=O)c3ccccc3C2=O)nc2ccc(Cl)cc2c1=O | -1 | -2 | -1 | -14
CSCC[C@H](NC(=O)OC(C)(C)C)c1nnc(SCC(=O)Nc2c(C)cccc2C)o1 | 51* | 6 | -8 | -6
O=C(/C=C/NNC(=O)c1ccccc1)c1ccc([N+](=O)[O-])cc1 | -11 | 6 | 9 | -8
CCOC(=O)c1cc(C#N)c(N2CCN(c3ccccn3)CC2)nc1-c1ccccc1 | -7 | 2 | -15 | -5
O=C(NCc1cccnc1)c1cc(-c2cccs2)on1 | -9 | · | 138* | 1
O=C(COc1cc(O)c2c(=O)cc(-c3ccccc3)oc2c1)c1ccccc1 | -4 | 5 | -9 | 0
CCC(=C(c1ccc(OC)cc1)c1ccc(OC)cc1)c1cn(CC(O)CN2CCN(C)CC2)c2ccccc12 (stereo not drawn) | -18 | · | 78* | -17
CCOC(=O)Cn1c(=O)cnc2ccccc21 | -20 | 2 | 32* | -14
Cn1c(OCc2ccc3c(c2)OCO3)nc2c1c(=O)n(Cc1ccc(Cl)c(Cl)c1)c(=O)n2C | 1 | · | 55* | -10
CCN1CCN(CCNC(=O)c2ccc(/C=C3/Sc4ccccc4N(Cc4ccccc4C)C3=O)cc2)CC1 | -16 | 21 | 104* | -13
COC(=O)c1ccc(CNC(=O)COC(=O)C2CC3C=CC2C3)cc1 (stereo not drawn) | 5 | 3 | 7 | 0
COc1ccc(N2C(=S)N=C(Nc3ccccc3)C23CCCCC3)cc1 | -2 | 1 | -1 | 30*
CC(/C=C/c1ccco1)=N\NC(=O)COc1ccc(C)c(C)c1 | -32 | -4 | -6 | -28
O=C(O)CN(c1cccc(C(F)(F)F)c1)S(=O)(=O)c1ccccc1 | -9 | -8 | 4 | -3
Cc1ccc(NC(=O)OCCN2CCN(Cc3ccccc3)CCC2=O)cc1 | -1 | 0 | 3 | ·
Nc1nnn(CC(=O)N/N=C/c2cn[nH]c2-c2ccccc2)n1 | -7 | 1 | -7 | -7
Cc1ccc(C(c2nnnn2CS(=O)(=O)c2ccc(C)cc2)N2CCCC2)cc1 (stereo not drawn) | -10 | · | 39* | -14
CCCCCCCCOC(=O)c1c(CSC(=N)N)n(C)c2cc(Br)c(OC(C)=O)cc12 | 24 | 22 | 88* | -9
C=CCN(c1cccc(C(F)(F)F)c1)S(=O)(=O)c1cccc(C(=O)OCC(=O)NCCC)c1 | -7 | 10 | 2 | 116*
O=C(O)C1CCCN1c1ncnc2c1oc1ccccc12 (stereo not drawn) | -8 | 6 | -3 | -14
SMILES | Tb hexokinase | Rad51 HR inh | p47phox inh | Mdm2 ligase inh
COc1ccc(/C=C(\C#N)C(=O)Nc2cc(C)c(Cl)cc2OC)cc1O | -23 | 2 | -27 | ·
CCOc1ccc(CCNS(=O)(=O)c2cnc[nH]2)cc1OCC | 4 | -6 | 62* | -6
CCOc1ccc(NC(=S)NCCCN2CCOCC2)cc1 | -3 | 2 | 2 | 34*
CN1CCN(C(=S)Nc2cc([N+](=O)[O-])ccc2Cl)CC1 | 1 | 3 | 3 | 31*
Cc1ccc(NC(=O)/C(=C\c2ccc([N+](=O)[O-])cc2)NC(=O)c2ccccc2)cc1 | -22 | 8 | -8 | 6
Nc1c(O)cccc1C(=O)O | · | 3 | · | ·
COc1cc2c(-c3ccc(O)cc3)nc3c(c(C)nn3-c3ccccc3)c2cc1OC | -16 | 16 | 34* | -12
COc1ccc2nc(N=Nc3c(O)ccc4ccccc34)sc2c1 | 8 | -31 | 34* | -24
CCOC(=O)C1(CC2CCCCO2)CCN(C(=O)Nc2ccccc2CC)CC1 (stereo not drawn) | 10 | -5 | -1 | -14
CN(CCCNC(=O)C1CCN(S(=O)(=O)c2cccc3nsnc23)CC1)Cc1ccccc1 | 58* | 6 | 5 | -12
COc1ccc(Cc2nc(C(=O)Nc3ccc(OC)cc3)cs2)cc1 | -2 | 5 | -1 | ·
COc1ccccc1/C=N/NC(=O)CN(C1=NS(=O)(=O)c2ccccc21)c1ccccc1 | 21 | 1 | -9 | -7
O=C(Nc1cc([N+](=O)[O-])ccc1F)c1cccs1 | 32 | 2 | 75* | 2
O=C(CN(Cc1ccco1)C(=O)CCC(=O)Nc1nccs1)NCc1ccccc1 | 6 | 125* | -17 | 5
CCCc1cc(=O)n2c([nH]c3ccccc32)c1C#N | -16 | 2 | 48* | ·
COC(=O)Cc1[nH]nc2c1C(c1ccc(O)c(OC)c1)C(C#N)=C(N)O2 (stereo not drawn) | -9 | 1 | -15 | ·
CCCCCc1ccc(OCCOCCn2c[n+](C)c3ccccc32)c(CCCCC)c1 | 11 | -34 | 75* | -17
COc1ccc(C(=O)Nc2nc3cc4c(cc3s2)OCCO4)c(OC)c1 | -36 | · | -9 | -7
Cc1cc(N2CCCC2)c(F)cc1/C=C\[N+](=O)[O-] | 2 | -251 | 79* | -25
CCOc1ccc(N2CC(O)=C(c3ccccc3)C2=N)cc1 | -7 | 2 | 1 | -3
CCCn1c(SCC(=O)NNC(=O)c2ccccc2)nnc1-c1cccnc1 | -5 | -6 | -3 | ·
C=CCCc1ccc(C#N)c(SCc2c(C(=O)OCC)c3cc(OC(C)=O)c(Br)cc3n2C)n1 | -9 | 4 | -72 | -10
CC(C)c1ccc2c(c1)C1(NN=C(c3ccccc3)S1)C(=O)N2 (stereo not drawn) | 2 | 2 | -2 | 45*
CC(C)CNc1cc(N2CCCC2)ccc1[N+](=O)[O-] | -6 | 7 | 59* | -2
CCOc1cc2[nH]c(=S)n(CCC(=O)NCc3ccc(OC)cc3)c(=O)c2cc1OCC | -14 | · | 35* | -11
O=C(Cn1ncc(Cl)c(Cl)c1=O)NCC1CCCCC1 | 4 | -7 | -7 | 80*
O=C(CCC(=O)OCC(=O)c1cccc([N+](=O)[O-])c1)Nc1cccc(Cl)c1Cl | -4 | -4 | -13 | -5
Cc1ccc(C(=O)NCC(=O)OCC(=O)c2ccc3c(c2)NC(=O)CO3)cc1 | 3 | 22 | -2 | -26
c1ccc(N2OCC3Cn4c(nc5ccccc54)C32)cc1 (stereo not drawn) | -14 | -1 | 18 | -10
